In ChEMBL document CHEMBL1135105, “Design, synthesis and biochemical evaluation of AC ring mimics as novel inhibitors of the enzyme estrone sulfatase (ES)” (Bioorg Med Chem Lett, 2002):

Tests used:
[1] = Partition coefficient (logP); type: physicochemical; conditions: octanol/water
[2] = target: T1, Steryl-sulfatase (Homo sapiens) (UniProt P08842); experiment: Compound was evaluated for its percent inhibition against the estrone sulfatase enzyme at a concentration of 5 uM
T1 sequence (whole entry): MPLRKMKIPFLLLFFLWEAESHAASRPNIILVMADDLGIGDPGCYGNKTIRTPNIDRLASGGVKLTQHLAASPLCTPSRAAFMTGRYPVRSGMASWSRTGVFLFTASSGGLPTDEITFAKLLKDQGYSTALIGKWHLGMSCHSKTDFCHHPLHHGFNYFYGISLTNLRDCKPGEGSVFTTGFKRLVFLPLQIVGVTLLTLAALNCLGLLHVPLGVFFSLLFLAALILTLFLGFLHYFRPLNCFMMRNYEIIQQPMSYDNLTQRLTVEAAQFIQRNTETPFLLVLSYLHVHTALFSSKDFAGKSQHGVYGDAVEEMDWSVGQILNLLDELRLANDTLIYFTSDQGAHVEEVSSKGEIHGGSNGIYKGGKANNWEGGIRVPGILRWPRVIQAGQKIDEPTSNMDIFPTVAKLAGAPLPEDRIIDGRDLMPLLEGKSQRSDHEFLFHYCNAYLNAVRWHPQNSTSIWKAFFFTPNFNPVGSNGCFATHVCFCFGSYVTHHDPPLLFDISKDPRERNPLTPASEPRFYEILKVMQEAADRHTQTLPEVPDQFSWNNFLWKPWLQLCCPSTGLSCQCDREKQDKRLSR
Outline: (§1)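 Placental microsomes, diluted to 115 µg/mL in 0.05 M Tris-HCl pH 7.2, are pre-warmed 5 min at 37 °C. They are added to tubes holding [3H]estrone sulfate (300,000 dpm) and inhibitor, which was dried from ethanol under nitrogen. Incubation runs 20 min at 37 °C and is quenched with toluene. Radioactivity in the toluene extract is counted. Triplicates are run alongside no-inhibitor controls and boiled-microsome blanks.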

Steryl-sulfatase = target: T2, Steryl-sulfatase (Homo sapiens, UniProt P08842); experiment: Compound was evaluated for its inhibitory activity against estrone sulfatase enzyme
T2 sequence (P08842 whole entry): T1 sequence (whole entry)
Outline: as §1, with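 “They” for “Placental microsomes, diluted to 115 µg/mL in 0.05 M Tris-HCl pH 7.2, are pre-warmed 5 min at 37 °C. They”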

[3] = target: T1, Steryl-sulfatase (Homo sapiens); conditions: 10 uM

Row | Structure (SMILES) | logP [1] | inhibition [2] | IC50 (Steryl-sulfatase) | inhibition [3]
1 | NS(=O)(=O)Oc1ccc2c3c(c(=O)oc2c1)CCCCC3 [IROSUSTAT] | 2.65 | 86.8% | – | –
2 | C[C@]12CC[C@@H]3c4ccc(OS(N)(=O)=O)cc4CCC3[C@@H]1CCC2=O (single isomer, unassigned) [EMATE] | 3.87 | – | 0.1 uM tube-1 | –
3 | CCCCOC(=O)c1ccc(-c2ccc(OS(N)(=O)=O)cc2)cc1 | 4.38 | 48.4% | 5.8 uM tube-1 | –
4 | Cc1cc(=O)oc2cc(OS(N)(=O)=O)ccc12 | 1.7 | – | 10 uM tube-1 | 47.6%
5 | CCOC(=O)c1ccc(-c2ccc(OS(N)(=O)=O)cc2)cc1 | 3.52 | 53.4% | 4.2 uM tube-1 | –
6 | COC(=O)c1ccc(-c2ccc(OS(N)(=O)=O)cc2)cc1 | 3.18 | 44.2% | 5.2 uM tube-1 | –
7 | NS(=O)(=O)Oc1ccc(-c2ccccc2)cc1 | 3.45 | 5.5% | 76.1 uM tube-1 | –
8 | CCCOC(=O)c1ccc(-c2ccc(OS(N)(=O)=O)cc2)cc1 | 3.99 | 60.5% | 3.5 uM tube-1 | –
9 | N#Cc1ccc(-c2ccc(OS(N)(=O)=O)cc2)cc1 | 3.48 | 44.2% | 6.7 uM tube-1 | –
